Holding throughout (format): functional
Assay [1] relates to Staphylococcus aureus. Kind of assay: Antibacterial activity against Staphylococcus aureus NCTC 7447 assessed as growth inhibition after 24 hrs by Kirby-Bauer disc diffusion method relative to ampicillin. More on the design: concentration or dose not given beside the values. An outline of the steps:
(§1)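 Modified Kirby-Bauer disc diffusion on Mueller-Hinton agar spread with broth culture at about 10^8 cells/ml. Blank 8.0 mm paper discs were impregnated with test solution. Ampicillin discs at the same concentration and solvent served as positive control, and solvent discs as negative control. Plates were incubated at 35–37 °C, and inhibition-zone diameter (mm) was read at 24 h by caliper. % activity index = zone relative to ampicillin.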
(In general: A growth-free zone around the sample is the usual read-out of agar diffusion tests.)

The test system of assay [2] is Staphylococcus aureus. Put plainly: Antibacterial activity against Staphylococcus aureus NCTC 7447 assessed as growth inhibition by disc diffusion method.
Assay [3] deals with Bacillus cereus. Put plainly: Antibacterial activity against Bacillus cereus NCTC 14579 assessed as growth inhibition after 24 hrs by Kirby-Bauer disc diffusion method. An outline of the steps:
as §1

For assay [4], the system named is Proteus mirabilis. Put plainly: Antibacterial activity against Proteus mirabilis NCTC 289 assessed as growth inhibition after 24 hrs by Kirby-Bauer disc diffusion method. The method in brief:
as §1

Assay [5] has as its system Serratia marcescens. Put plainly: Antibacterial activity against Serratia marcescens IMRU 70 assessed as growth inhibition after 24 hrs by Kirby-Bauer disc diffusion method. An outline of the steps:
as §1

For assay [6], the system named is Bacillus cereus. Kind of assay: Antibacterial activity against Bacillus cereus NCTC 14579 assessed as growth inhibition after 24 hrs by Kirby-Bauer disc diffusion method relative to ampicillin. The method in brief:
as §1

Assay [7] concerns Proteus mirabilis. Kind of assay: Antibacterial activity against Proteus mirabilis NCTC 289 assessed as growth inhibition after 24 hrs by Kirby-Bauer disc diffusion method relative to ampicillin. More on the design: concentration or dose not given beside the values. The method in brief:
as §1

Assay [8] relates to Serratia marcescens. Put plainly: Antibacterial activity against Serratia marcescens IMRU 70 assessed as growth inhibition after 24 hrs by Kirby-Bauer disc diffusion method relative to ampicillin. Set-up: concentration or dose not given beside the values. An outline of the steps:
as §1

The subject of assay [9] is Staphylococcus aureus. Put plainly: Antibacterial activity against Staphylococcus aureus NCTC 7447 assessed as growth inhibition after 24 hrs by Kirby-Bauer disc diffusion method. An outline of the steps: as §1
Assay [10] has as its system Rattus norvegicus. Kind of assay: Antiinflammatory activity in albino Wistar rat assessed as inhibition of carrageenan-induced paw oedema at 50 mg/kg, po administered 1 hr prior to carrageenan challenge measured at 3 hrs by plethysmometeric analysis relative to control. An outline of the steps: (§2)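 Albino Wistar rats of either sex (130–150 g), 6 per group, fasted 12 h with water ad libitum. Test compounds were given orally at 50 mg/kg as DMSO solution; controls received 1 ml 20% v/v DMSO. One hour later, 0.1 ml 1% w/v carrageenan in 0.9% saline was injected into the left hind paw plantar region. Plethysmometer volume was read at 0 and 1–4 h. % inhibition = [1 − (Vt/Vc)] × 100.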
A general note: Carrageenan injected into the paw causes an acute inflammation.

Assay [11] deals with Rattus norvegicus. Put plainly: Antiinflammatory activity in albino Wistar rat assessed as inhibition of carrageenan-induced paw oedema at 50 mg/kg, po administered 1 hr prior to carrageenan challenge measured at 4 hrs by plethysmometeric analysis relative to control. The method in brief: as §2
The subject of assay [12] is Rattus norvegicus. Kind of assay: Antiinflammatory activity in albino Wistar rat assessed as inhibition of carrageenan-induced paw oedema at 50 mg/kg, po administered 1 hr prior to carrageenan challenge measured at 1 hr post carrageenan challenge by plethysmometeric analysis relative to control. An outline of the steps: as §2
Assay [13] concerns Rattus norvegicus. Kind of assay: Antiinflammatory activity in albino Wistar rat assessed as inhibition of carrageenan-induced paw oedema at 50 mg/kg, po administered 1 hr prior to carrageenan challenge measured at 2 hrs by plethysmometeric analysis relative to control. The method in brief:
as §2

Assay [14] concerns Rattus norvegicus. Put plainly: Antiinflammatory activity in albino Wistar rat assessed as inhibition of carrageenan-induced paw oedema at 10 mg/kg, po administered 1 hr prior to carrageenan challenge measured at 3 hrs by plethysmometeric analysis relative to control. An outline of the steps: (§3)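 Albino Wistar rats of either sex (130–150 g), 6 per group, fasted 12 h with water ad libitum. Indomethacin 10 mg/kg was given orally in 1 ml 20% v/v DMSO; controls received vehicle. One hour later, 0.1 ml 1% w/v carrageenan in 0.9% saline was injected subplantar into the left hind paw. Paw volume was read by plethysmometer at 0 and 1–4 h. % inhibition = [1 − (Vt/Vc)] × 100.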

Assay [15] relates to Rattus norvegicus. Kind of assay: Antiinflammatory activity in albino Wistar rat assessed as inhibition of carrageenan-induced paw oedema at 10 mg/kg, po administered 1 hr prior to carrageenan challenge measured at 1 hr post carrageenan challenge by plethysmometeric analysis relative to control. An outline of the steps:
as §3

For assay [16], the system named is Rattus norvegicus. Kind of assay: Antiinflammatory activity in albino Wistar rat assessed as inhibition of carrageenan-induced paw oedema at 10 mg/kg, po administered 1 hr prior to carrageenan challenge measured at 2 hrs by plethysmometeric analysis relative to control. The method in brief:
as §3

The test system of assay [17] is Rattus norvegicus. Kind of assay: Antiinflammatory activity in albino Wistar rat assessed as inhibition of carrageenan-induced paw oedema at 10 mg/kg, po administered 1 hr prior to carrageenan challenge measured at 4 hrs by plethysmometeric analysis relative to control. An outline of the steps: as §3

Converted amounts (≈) assume the structure as drawn.

A word on the MIC: it is the least concentration at which growth counts as inhibited. As a reminder, the inhibition in vivo is the drop in the measured response relative to a control, in per cent.

For `C/C(=N\NC(=O)CC#N)c1ccc(N2CCOCC2)cc1`, the Activity_index is given as 75% in the assay with Staphylococcus aureus [1], 17.39% in the assay on Bacillus cereus [6], 14.28% in the assay on Proteus mirabilis [7] and 15.72% in the assay on Serratia marcescens [8]. In addition, the MIC in the assay with Staphylococcus aureus [2] was found to be 40 µg/mL (≈ 140 µM). Also, the “diameter of the inhibition zone (DIZ)” value in the assay on Bacillus cereus [3] amounted to 4 mm; with Proteus mirabilis [4], 3 mm; in the assay on Serratia marcescens [5], 2 mm; with Staphylococcus aureus [9], 18 mm.

`C/C(=N\N=C1/N=C2OC(=O)C=C2S1)c1ccc(N2CCOCC2)cc1`: the Activity_index in the assay on Staphylococcus aureus [1] is given as 20.83%; with Bacillus cereus [6], 17.39%; with Proteus mirabilis [7], 9.52%; with Serratia marcescens [8] it was 15.72%. Also, the “diameter of the inhibition zone (DIZ)” value in the assay on Bacillus cereus [3] is recorded as 4 mm; with Proteus mirabilis [4], 2 mm; with Serratia marcescens [5], 3 mm; with Staphylococcus aureus [9], 5 mm. Moreover, the inhibition in vivo at 50 mg/kg worked out at 75.7% in the assay with Rattus norvegicus [10], 85% in the assay with Rattus norvegicus [11], 23.3% with Rattus norvegicus [12] and 50.6% with Rattus norvegicus [13].

Consider `C/C(=N\N=C(\N)S)c1ccc(N2CCOCC2)cc1`, for which the Activity_index in the assay with Staphylococcus aureus [1] is 16.67%; in the assay on Bacillus cereus [6] it was 17.39%; in the assay on Proteus mirabilis [7] it was 9.52%; with Serratia marcescens [8], 15.72%. For the same compound, the “diameter of the inhibition zone (DIZ)” value in the assay on Bacillus cereus [3] is given as 4 mm; in the assay with Proteus mirabilis [4], 2 mm; in the assay with Serratia marcescens [5], 3 mm; with Staphylococcus aureus [9] it was 4 mm. Moreover, the inhibition in vivo at 50 mg/kg with Rattus norvegicus [10] was 55.7%; with Rattus norvegicus [11] it was 83.6%; in the assay with Rattus norvegicus [12] it was -35%; in the assay with Rattus norvegicus [13], 23%.

For `COc1ccc2c(c1)c(CC(=O)O)c(C)n2C(=O)c1ccc(Cl)cc1` [INDOMETHACIN], the inhibition in vivo at 10 mg/kg in the assay with Rattus norvegicus [14] turned out to be 75.5%; in the assay with Rattus norvegicus [15], 10.5%; with Rattus norvegicus [16], 45.1%; in the assay with Rattus norvegicus [17], 91.3%.

(Values after ChEMBL document CHEMBL2401617, “Synthesis and biological evaluation of some novel thiazole compounds as potential anti-inflammatory agents” (2013).)
